In article PMC8511113 (European journal of medicinal chemistry, 2021):
Entries after “also recorded” stand apart in the source; their conditions may differ.

Key:
[1] = In-vivo single dose oral rat pharmacokinetics; conditions: oral 1 mg/kg, male Lewis rats
Summary of the method: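 Male Lewis rats, 3 per group, were fasted at least 16 h before dosing, with food returned about 4 h after. A 0.5 mg/mL suspension in 0.5% methylcellulose (400 cps) was given by gavage at 1.0 mg/kg (2 mL/kg). Jugular-catheter blood (K2EDTA) was drawn pre-dose and at 0.25–24 h. Plasma was obtained at 2200xg for 10 min, refrigerated. AUC(0-inf) came from the arithmetic mean concentration–time curve.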

[2] = system: MIA-induced cartilage degeneration in rat knee; assay: MIA rat model of OA via IA dosing, joint histology; assay type: in vivo, male Sprague Dawley rats
Summary of the method: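 Cartilage damage was induced in male Sprague Dawley rats with 2 mg MIA in 40 μl, injected into the right knee. On days 5, 12 and 19 after MIA, rats received intra-articular injections (8 per group) of vehicle, test compound (1 mg, saline suspension) or triamcinolone (0.06 mg). Naive rats (5) received no injections. Right knees were taken on day 26 for histology of the MTP, MFC, LTP and LFC surfaces and their mean. Groups were compared with vehicle by one-way ANOVA or Kruskal-Wallis with post-test, significance p<0.05.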

[3] = IA days 5, 12, 19, histology day 26, AQU-019 1 mg
[4] = IA days 5, 12, 19, histology day 26, AQU-019 1 mg, Triamcinolone 0.06 mg
[5] = IA days 5, 12, 19 after MIA, histology day 26, AQU-019 1 mg, significant

Compound | Improvement in AUC(0-infinity) over non-deuterated parent 18 [1] [%] | Increase of AUC(0-t) over non-deuterated parent 18 [1] [%] | Increase of Cmax over non-deuterated parent 18 [1] [%] | Bone resorption vs Vehicle (in words) [2, 3] | Osteophyte scores/measurement vs Vehicle (in words) [2, 3] | Cartilage degeneration / chondroprotection vs Vehicle (in words) [2, 4] | Reduction in the mean loss on the LTP and LFC vs Vehicle [2, 5] | Reduction in the mean loss, mean of all surfaces vs Vehicle [2, 5] [%] | Reduction of osteophyte scores/measurement vs Vehicle ([2]; IA days 5, 12, 19, day 26, Triamcinolone 0.06 mg, P<0.05) | Reduction of bone resorption, overall mean vs Vehicle ([2]; IA days 5, 12, 19, day 26, Triamcinolone 0.06 mg, significant) [%] | Cell loss vs Vehicle (in words) ([2]; IA days 5, 12, 19, histology day 26, Triamcinolone 0.06 mg)
[2H]C([2H])(NC(=O)c1cc(C(=O)NCc2ccc(F)c(C)c2)ncn1)c1ccc(C(=O)O)cc1 [AQU-019, 4-(Dideutero-{[6-(4-fluoro-3-methyl-benzylcarbamoyl)-pyrimidine-4-carbonyl]-amino}-methyl)-benzoic acid] | 64 | 68 | 17 | trend of reduced resorption compared to Vehicle but was not statistically significant; also recorded: while reduced, was not statistically significant | no reduction in osteophyte measurement; also recorded: comparable to Vehicle control; also recorded: no effect on osteophytes measurement | significant chondroprotection | 21–22% | 16 | – | – | –
C[C@]12C=CC(=O)C=C1CC[C@H]1[C@@H]3C[C@@H](O)[C@](O)(C(=O)CO)[C@@]3(C)C[C@H](O)[C@@]12F [Triamcinolone, reference compound] | – | – | – | – | – | no reductions in cartilage degeneration | – | – | 40–47% | 43 | no significant reductions in cell loss
